The text below walks through data of ChEMBL document CHEMBL5331087, “Targeted AURKA degradation: Towards new therapeutic agents for neuroblastoma” (Eur J Med Chem, 2023).

The test system of one assay is NGP. Description: Induction of apoptosis in human NGP cells assessed as increase in caspase3/7 level at 1000 nM incubated for 24 hrs. In kind it is functional, cell-based. The procedure, abridged:
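NGP cells were seeded at 25,000 cells/well and allowed to adhere overnight. Compound was dispensed in triplicate with DMSO matched. At 24 h, cell-occupied area was imaged live, then a Caspase-Glo 3/7 assay was run using 50 µL reagent per well. Signal is expressed per cell-occupied area.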

Assay [1] in a line: Growth inhibition of patient derived NB067 Neuroblastoma organoid assessed as reduction in viability incubated for […] by CellTiter Glo 3D assay relative to control. In kind it is functional. The settings on record: Homo sapiens.
Assay [2] deals with SK-N-AS. Description: Antiproliferative activity against human SK-N-AS cells assessed as reduction in cell viability incubated for 48 hrs. In kind it is functional, cell-based. The settings on record: Homo sapiens, SK-N-AS, 48 h; read-out: IC50. The method, boiled down: (§1)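 Cells were grown in RPMI 1640 with 10% FCS and 2 mM L-glutamine. Seeding was 4500 cells/well for NGP, IMR-32 and N206, and 2100 cells/well for SK-N-AS, with adherence overnight. Compound was dispensed over a concentration range in triplicate. Confluence was imaged live for 48 h and normalised to the DMSO control. Absolute IC50 came from a four-parameter variable-slope fit (n = 4).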

A further assay relates to IMR-32. Description: Antiproliferative activity against human IMR-32 cells assessed as reduction in cell viability incubated for 48 hrs. In kind it is functional, cell-based. The settings on record: IMR-32, 48 h. The procedure, abridged:
as §1

The target of assay [3] is T1, N-myc proto-oncogene protein (Homo sapiens) (UniProt P04198).
T1 sequence (whole entry): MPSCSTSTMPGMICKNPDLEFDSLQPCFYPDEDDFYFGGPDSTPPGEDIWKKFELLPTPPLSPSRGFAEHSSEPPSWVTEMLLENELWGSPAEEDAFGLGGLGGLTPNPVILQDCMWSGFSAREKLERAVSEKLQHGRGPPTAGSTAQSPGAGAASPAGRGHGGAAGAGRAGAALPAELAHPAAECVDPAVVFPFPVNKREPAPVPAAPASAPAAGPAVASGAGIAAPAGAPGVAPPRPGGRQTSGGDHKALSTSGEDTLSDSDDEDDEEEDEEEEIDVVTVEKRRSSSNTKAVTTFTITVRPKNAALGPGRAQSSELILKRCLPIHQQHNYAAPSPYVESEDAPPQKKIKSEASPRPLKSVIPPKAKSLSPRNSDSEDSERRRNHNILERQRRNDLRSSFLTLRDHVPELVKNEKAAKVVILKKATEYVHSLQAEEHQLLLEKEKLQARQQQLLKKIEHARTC
Description: Induction of MYCN degradation in human NGP cells at 500 nM by Western blot analysis. In kind it is cell-based. The settings on record: time <= 72.0 hrs. The procedure, abridged: (§2)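 NGP cells were treated with 500 nM compound and harvested at 0, 1, 3, 6, 24, 48 and 72 h. RIPA lysates (35 µg) were run on 10% SDS-PAGE and blotted to nitrocellulose. AURKA and MYCN were probed with vinculin as loading control and quantified by densitometry. Values are percent remaining relative to the DMSO control at each timepoint (n = 3).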
(In general: Immunoblotting shows a protein as a band on a membrane.)

Assay [4] concerns the target T2, Protein cereblon/Aurora kinase A (Homo sapiens) (UniProt O14965+Q96SW2). Description: PROTAC activity at AURKA/CRBN in human NGP cells assessed as reduction in AURKA level at 500 nM measured for 48 hrs by Western blot analysis. In kind it is cell-based. Set-up: scale not given: the % may be the effect or the level left. The procedure, abridged: as §2
The target in assay [5] is T2, Protein cereblon/Aurora kinase A (Homo sapiens). Description: PROTAC activity at AURKA/CRBN in human NGP cells assessed as AURKA degradation at 0.1 to 1000 nM measured for 24 hrs by Western blot analysis relative to control. The settings on record: dose 0.1-1000 nM. In kind it is cell-based. The method, boiled down:
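NGP cells were seeded at about 2×10^6 per flask, adhered for 48 h, and were then treated for 24 h with DMSO matched. Lysis was in RIPA with protease/phosphatase inhibitors. AURKA was quantified by capillary Simple Western with peak areas normalised to vinculin. Fold change is relative to DMSO (mean ± SD, n = 3).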

Assay [6] shares this target. Description: PROTAC activity at AURKA/CRBN in human NGP cells assessed as AURKA degradation measured for 24 hrs by Western blot analysis. The settings on record: dose 10-1000 nM. In kind it is cell-based.
The target is the same in assay [7]. Description: PROTAC activity at AURKA/CRBN in human NGP cells assessed as AURKA degradation at 10 to 1000 nM measured for 24 hrs in presence of thalidomide by Western blot analysis. In kind it is cell-based. The settings on record: dose 10-1000 nM.
Assay [8] is described as follows: Growth inhibition of patient derived NB139 Neuroblastoma organoid assessed as reduction in viability incubated for […] by CellTiter Glo 3D assay relative to control. In kind it is functional. The settings on record: Homo sapiens. (In ATP-based viability assays light output follows the ATP content of the culture.)
A short description of assay [9]: Growth inhibition of patient derived NB067 Neuroblastoma organoid assessed as reduction in viability […] by CellTiter Glo 3D assay. The settings on record: Homo sapiens. In kind it is functional, tissue-based. The procedure, abridged:
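Patient-derived organoids were dissociated to single cells with Accutase and seeded in NB organoid medium at 5000 (000GKX), 20000 (NB059), 5000 (NB067) or 3000 (NB139) cells/well. Compound was added after 24 h over a concentration range in triplicate, with DMSO matched. Incubation was 120 h at 37 °C and 5% CO2. Viability was read by CellTiter-Glo 3D, and absolute IC50 derived (n = 1).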

Assay [10] concerns SK-N-AS. Description: Antiproliferative activity against human SK-N-AS cells assessed as reduction in cell viability incubated for 48 hrs relative to control. In kind it is functional. The method, boiled down: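 Cells grown in RPMI 1640 with 10% fetal calf serum, 2 mM L-glutamine and penicillin/streptomycin at 37 °C, 5% CO2. Seeded at 4500 (IMR-32) or 2100 (SK-N-AS) cells/well in 384-well plates and left to adhere overnight. Concentration range dispensed in triplicate. Confluence tracked by IncuCyte live-cell imaging, and 48h values normalized to DMSO. Absolute IC50 taken from a four-parameter variable-slope fit (n = 4).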

Active and inactive are the calls of the source. The rule behind the calls is not given here.

T2 sequence (O14965 whole entry, looked up): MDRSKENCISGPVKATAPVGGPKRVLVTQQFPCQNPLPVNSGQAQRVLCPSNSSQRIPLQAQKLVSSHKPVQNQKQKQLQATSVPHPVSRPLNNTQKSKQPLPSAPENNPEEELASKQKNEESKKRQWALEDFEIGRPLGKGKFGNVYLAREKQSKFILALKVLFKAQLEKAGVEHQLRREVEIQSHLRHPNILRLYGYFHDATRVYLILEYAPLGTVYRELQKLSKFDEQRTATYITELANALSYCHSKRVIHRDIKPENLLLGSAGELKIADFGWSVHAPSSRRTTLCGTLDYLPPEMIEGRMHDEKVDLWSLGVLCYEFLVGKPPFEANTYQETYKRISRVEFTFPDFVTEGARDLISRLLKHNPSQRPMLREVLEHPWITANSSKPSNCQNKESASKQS
T2 sequence (Q96SW2 whole entry, looked up): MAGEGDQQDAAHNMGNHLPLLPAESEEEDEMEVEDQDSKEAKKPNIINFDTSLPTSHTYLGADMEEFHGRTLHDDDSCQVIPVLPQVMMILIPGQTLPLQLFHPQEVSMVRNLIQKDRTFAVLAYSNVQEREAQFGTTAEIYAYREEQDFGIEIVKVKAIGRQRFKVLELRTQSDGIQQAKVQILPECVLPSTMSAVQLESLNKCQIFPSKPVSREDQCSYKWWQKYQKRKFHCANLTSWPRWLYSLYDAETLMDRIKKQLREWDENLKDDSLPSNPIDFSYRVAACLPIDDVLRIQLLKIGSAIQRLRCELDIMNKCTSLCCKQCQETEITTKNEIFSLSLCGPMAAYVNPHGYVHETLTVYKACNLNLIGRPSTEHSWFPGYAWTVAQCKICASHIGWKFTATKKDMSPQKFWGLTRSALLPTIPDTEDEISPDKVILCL

Broadly, the IC50 is the concentration at which inhibition is half-maximal. As to `O=C1CCC(N2C(=O)c3cccc(OCCOCCOCCOCCNC(=O)[C@]4(Cc5cccc(Nc6nccs6)n5)CC[C@@H](Oc5cccc(Cl)c5F)CC4)c3C2=O)C(=O)N1` (some centres not stated), the result (in the assay with NGP; in [6]) was Active. In addition, the Emax was found to be 15.5% in assay [1], 89% in assay [5], 37.8% in [8] and 45% in the assay on SK-N-AS [10]. The IC50 in the assay with SK-N-AS [2] stood at 6690 nM; with IMR-32, 21.5 nM; in assay [9] it was 26.4 nM. Besides, the Activity entry was “Dose-Dependent Effect” in [3] and 100% in assay [4]. Further, in assay [7], the outcome was inactive.
